Here are results for twelve compounds from ChEMBL document CHEMBL2021767, “Library-based discovery and characterization of daphnane diterpenes as potent and selective HIV inhibitors in Daphne gnidium” (J Nat Prod, 2012).

Calls of active or inactive are those of the source. The rule behind the calls is not given here.

Data set [1] concerns Human immunodeficiency virus 1. In words: Resistance factor, ratio of EC50 for multidrug-resistant HIV1 695-RT infected in HEK293T cells to wildtype HIV1 infected in HEK293T cells. Format: functional, HEK-293T. Summed up:
(§1)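 Resistance factor = EC50 against mutant virus (106-PR or 695-RT) divided by EC50 against wild-type; EC50s from 4-day HEK293T-transfection/HeLa-SxR5 co-culture with β-galactosidase read-out (405 nm), normalized to plate controls, curve-fitted.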

Data set [2] relates to Human immunodeficiency virus 1. The data set is described as follows: Antiviral activity against multidrug-resistant HIV1 106-PR infected in HEK293T cells assessed as inhibition of viral replication after 4 days by beta-galactosidase reporter gene assay. Conditions: Human immunodeficiency virus 1, 106-PR, HEK-293T, 96 h. The class given is functional, organism-based. Summed up:
(§2)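 HEK293T transfected with proviral DNA (wild-type NL4-3 CXCR4-tropic or NL-AD87 CCR5-tropic, or multiresistant 106-PR protease-inhibitor or 695-RT RT-inhibitor mutants), then co-cultured 4 days with HeLa-SxR5 reporter cells (CD4, CCR5, endogenous CXCR4, LTR-LacZ) plus test substance; DMEM/10% FBS, 37 °C, 7% CO2. β-galactosidase colorimetric read at 405 nm, normalized to plate controls; EC50 from fitted dose-response curves.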
In general terms: A reporter such as luciferase makes a cellular process visible.

Data set [3] deals with Human immunodeficiency virus 1. In words: Antiviral activity against multidrug-resistant HIV1 695-RT infected in HEK293T cells assessed as inhibition of viral replication after 4 days by beta-galactosidase reporter gene assay. Format: functional, organism-based. Conditions: Human immunodeficiency virus 1, 695-RT, HEK-293T, 96 h. Summed up:
as §2

The test system of data set [4] is Human immunodeficiency virus 1. In words: Resistance factor, ratio of EC50 for multidrug-resistant HIV1 106-PR infected in HEK293T cells to wildtype HIV1 infected in HEK293T cells. Format: functional, HEK-293T. Put shortly: as §1
Data set [5] concerns Human immunodeficiency virus 1. In words: Antiviral activity against CXCR4-tropic HIV1 NL4-3 infected in HEK293T cells assessed as inhibition of viral replication after 4 days by beta-galactosidase reporter gene assay. Format: functional, organism-based. The settings on record: Human immunodeficiency virus 1, NL4-3, HEK-293T, 96 h. Summed up:
as §2

Data set [6] concerns Human immunodeficiency virus 1. In words: Antiviral activity against CCR5-tropic HIV1 NL-AD87 infected in HEK293T cells assessed as inhibition of viral replication after 4 days by beta-galactosidase reporter gene assay. Format: functional, organism-based. The settings on record: Human immunodeficiency virus 1, NL-AD87, HEK-293T, 96 h. Summed up:
as §2

The test system of another data set is HEK-293T. In words: Cytotoxicity against human HEK293T cells after 4 days by Alamar blue assay. Format: cell-based. The settings on record: 96 h. Summed up:
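Same culture set-up as the anti-HIV assay (HEK293T with HeLa-SxR5, DMEM/10% FBS, 37 °C, 7% CO2) but with no proviral DNA transfected; viability read with AlamarBlue after 4 days.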

For data set [7], the system named is Human immunodeficiency virus 1. In words: Antiviral activity against wild type Human immunodeficiency virus 1 NL4-3 pseudotyped with HIV envelope infected in human HeLa-SxR5 cells assessed as inhibition of viral replication at 65 nM after 3 days by beta-galactosidase assay. The class given is functional, organism-based. Put shortly:
(§3)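 HEK293T cells cotransfected with an envelope-defective NL4-3-derived provirus plus a plasmid expressing full-length NL4-3 HIV envelope. Supernatants were harvested 2 days post-transfection, spun at low speed to clear debris, and used to transduce HeLa-SxR5 reporter cells (CD4/CCR5, endogenous CXCR4, HIV-LTR-LacZ) with or without compound. β-galactosidase was read colorimetrically at 405 nm 3 days later and normalised to positive and negative control wells as percent inhibition.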

For data set [8], the system named is Human immunodeficiency virus 1. The data set is described as follows: Antiviral activity against wild type Human immunodeficiency virus 1 NL4-3 pseudotyped with VSV envelope infected in human HeLa-SxR5 cells assessed as inhibition of viral replication at 65 nM after 3 days by beta-galactosidase assay. Format: functional, organism-based. Summed up:
(§4)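 Pseudoparticles made by cotransfecting HEK293T with env-defective NL4-3 provirus plus plasmid for full-length NL4-3 Env or VSV envelope; supernatants harvested 2 days post-transfection, cleared by low-speed spin, used to transduce HeLa-SxR5 with or without compound at increasing concentrations; β-galactosidase activity measured 3 days later; means ± standard deviation.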

Data set [9] relates to PBMC. In words: Upregulation of CD69 expression in PHA- and IL-2-stimulated human PBMC membranes at 20 nM after 48 hrs by flow cytometric analysis. Format: functional, cell-based. Summed up: (§5)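 Healthy-donor PBMCs at 1 × 10^6 cells/mL in RPMI/10% FBS, activated 48 h with PHA 2.5 μg/mL and IL-2 300 IU/mL, then treated 48 h with 20 nM compound or vehicle (0.25% DMSO, 100 IU/mL IL-2). Sampled at 0, 2, 5, 24, 48 h; stained 40 min at 4 °C with FITC anti-CXCR4 or anti-CCR5, or PE anti-CD69, plus isotype controls; flow cytometry, % cells expressing each receptor.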
A general note: A flow cytometer gives signals particle by particle.

The subject of data set [10] is Human immunodeficiency virus 1. The data set is described as follows: Antiviral activity against wild type Human immunodeficiency virus 1 NL4-3 pseudotyped with HIV envelope infected in human HeLa-SxR5 cells assessed as inhibition of viral replication after 3 days by beta-galactosidase assay. Format: functional, organism-based. Put shortly:
as §4

For data set [11], the system named is Human immunodeficiency virus 1. The data set is described as follows: Antiviral activity against wild type Human immunodeficiency virus 1 NL4-3 pseudotyped with VSV envelope infected in human HeLa-SxR5 cells assessed as inhibition of viral replication after 3 days by beta-galactosidase assay. Format: functional, organism-based. Summed up: as §4
Data set [12] has as its system PBMC. The data set is described as follows: Down-regulation of CCR5 expression in PHA- and IL-2-stimulated human PBMC membranes at 20 nM after 48 hrs by flow cytometric analysis. Format: functional, cell-based. Summed up:
as §5

Data set [13] concerns PBMC. The data set is described as follows: Down-regulation of CXCR4 expression in PHA- and IL-2-stimulated human PBMC membranes at 20 nM after 48 hrs by flow cytometric analysis. Format: functional, cell-based. Put shortly:
as §5

Data set [14] relates to Human immunodeficiency virus 1. In words: Antiviral activity against wild type Human immunodeficiency virus 1 NL4-3 pseudotyped with VSV envelope infected in human HeLa-SxR5 cells assessed as inhibition of viral replication at 300 nM after 3 days by beta-galactosidase assay. Format: functional, organism-based. Summed up:
as §4

The subject of data set [15] is Human immunodeficiency virus 1. In words: Antiviral activity against wild type Human immunodeficiency virus 1 NL4-3 pseudotyped with HIV envelope infected in human HeLa-SxR5 cells assessed as inhibition of viral replication at 300 nM after 3 days by beta-galactosidase assay. The class given is functional, organism-based. Summed up: as §3

Usually EC50 stands for the concentration needed to bring the measured effect to its halfway point. Regarding `Cc1cn([C@H]2C[C@H](N=[N+]=[N-])[C@@H](CO)O2)c(=O)[nH]c1=O` [ZIDOVUDINE], the “Ratio EC50” value in data set [1] is given as 11. Besides, the EC50 in [2] worked out at 0.006 µM; in [3], 0.2 µM.
`CC(C)CN(C[C@@H](O)[C@H](Cc1ccccc1)NC(=O)O[C@H]1CO[C@H]2OCC[C@H]21)S(=O)(=O)c1ccc(N)cc1` [DARUNAVIR]: the concentration for a half-maximal effect (EC50) in data set [2] worked out at 13.7 µM. Besides, the “Ratio EC50” value in [4] is on record as greater than 300.
For `COC(=O)N[C@H](C(=O)N[C@@H](Cc1ccccc1)[C@@H](O)CN(Cc1ccc(-c2ccccn2)cc1)NC(=O)[C@@H](NC(=O)OC)C(C)(C)C)C(C)(C)C` [ATAZANAVIR], in that order: 0.324 µM and 7.
`C=C(C)[C@]12C[C@@H](C)[C@@]34O[C@](/C=C/C=C/CCCCC)(O[C@@H]1[C@@H]3[C@@H]1O[C@]1(CO)[C@@H](O)[C@]1(O)C(=O)C(C)=C[C@H]14)O2` [EXCOECARIA TOXIN]: the EC50 was found to be 1.08 µM in [5] and 1.57 µM in data set [6]. Further, the Activity result in the data set with HEK-293T is “Non-toxic”.
As to `O=C1Nc2ccc(Cl)cc2[C@@](C#CC2CC2)(C(F)(F)F)O1` [EFAVIRENZ], in data set [1], the “Ratio EC50” value was found to be 222. Besides, the half-maximal effective concentration (EC50) in data set [3] was 0.889 µM. Further, the inhibition result in data set [7] and in data set [8] was “Active” each time.
Take `CC(C)(C)NC(=O)[C@@H]1C[C@@H]2CCCC[C@@H]2CN1C[C@@H](O)[C@H](Cc1ccccc1)NC(=O)[C@H](CC(N)=O)NC(=O)c1ccc2ccccc2n1` [SAQUINAVIR]: the half-maximal effective concentration (EC50) in data set [2] worked out at 0.012 µM. Moreover, the “Ratio EC50” value in [4] stood at 1.
For the compound `C=C(C)C12OC3(c4ccccc4)OC1[C@@H]1[C@@H]4O[C@]4(CO)[C@@H](O)[C@]4(O)C(=O)C(C)=C[C@H]4C1(O3)[C@H](C)[C@H]2OC(=O)/C=C/C=C/C=C/CCC` (stereo not given in full) [GNIDITRIN], the results for the half-maximal effective concentration (EC50) in data set [5] and in data set [6] were 0.074 µM and 0.133 µM, respectively. Moreover, in the data set with HEK-293T, the Activity result is “Non-toxic”.
For the compound `C=C(C)[C@]12C[C@@H](C)[C@@]34O[C@](c5ccccc5)(O[C@@H]1[C@@H]3[C@@H]1O[C@]1(CO)[C@@H](O)[C@]1(O)C(=O)C(C)=C[C@H]14)O2` [DAPHNETOXIN], the outcome in the data set with PBMC [9], in the data set on PBMC [12] and in the data set on PBMC [13] was Active. Besides, the 50% effective concentration (EC50) in [5] turned out to be 0.0162 µM; in [6] it was 0.0267 µM; in data set [2], 0.022 µM; in data set [3] it was 0.021 µM. The “Ratio EC50” value in data set [1] and in data set [4] was 1 each time. In addition, the Activity result in the data set with HEK-293T was “Non-toxic”. For the same compound, the inhibition result in [10] and in data set [11] was “Dose-dependent effect” throughout.
As to `Cc1cccc(C)c1OCC(=O)N[C@@H](Cc1ccccc1)[C@@H](O)C[C@H](Cc1ccccc1)NC(=O)[C@H](C(C)C)N1CCCNC1=O` [LOPINAVIR], the EC50 in data set [2] worked out at 0.16 µM. Also, in [4], the “Ratio EC50” value is reported as 10.
Regarding `Nc1ccn([C@@H]2CS[C@H](CO)O2)c(=O)n1` [LAMIVUDINE], the “Ratio EC50” value in [1] is listed as greater than 300. The concentration giving a half-maximal response (EC50) in [3] is greater than 20 µM.
For the compound `C=C(C)[C@@]12O[C@@]3(c4ccccc4)O[C@@H]1[C@@H]1[C@@H]4O[C@]4(CO)[C@@H](O)[C@]4(O)C(=O)C(C)=C[C@H]4[C@@]1(O3)[C@H](C)[C@H]2OC(=O)/C=C/c1ccccc1` [GNIDICIN], the EC50 stood at 0.0086 µM in data set [5] and 0.0176 µM in [6]. The Activity result in the data set with HEK-293T is “Non-toxic”.
On to enfuvirtide, for which the inhibition entry in data set [14] was “inactive”. Further, the inhibition result in data set [15] was “Active”.
